Laboratory results as given in ChEMBL document CHEMBL3751842, “Novel triazolothiadiazines act as potent anticancer agents in liver cancer cells through Akt and ASK-1 proteins” (Bioorg Med Chem, 2016).
Activity calls are given as the source filed them. The calls are words filed in the database; no cut-off is given here.

Key:
[1] = Cytotoxicity against human SNU475 cells assessed as growth inhibition after 72 hrs by sulforhodamine B assay; assay type: functional, cell-based, SNU-475
How it was run: (§1)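 Cells were grown at 37°C, 5% CO2 in DMEM with 10% FBS. They were seeded at 1000–3000 cells/well, grown 24 h, then exposed to compound at 2.5–40 µM for 72 h. Cells were fixed in 10% TCA for 1 h at 4°C, stained with 0.4% SRB in 1% acetic acid for 10 min, and the dye solubilized in 10 mM Tris. Absorbance was read at 515 nm; runs were in triplicate; IC50 was calculated, with fits of R2 0.8–1 accepted.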

MCF7 = test: Cytotoxicity against human MCF7 cells assessed as growth inhibition after 72 hrs by sulforhodamine B assay; assay type: functional, cell-based; how it was run: as §1
Huh-7 [2] = test: Induction of apoptosis in human HuH7 cells assessed as horseshoe nuclear structure at 10 uM after 48 hrs by Hoechst 33258 staining-based immunofluorescence microscopy; assay type: functional, cell-based
How it was run: (§2)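 Cells on coverslips were incubated overnight, then treated with 10 µM compound or DMSO for 48 h. They were washed in ice-cold PBS, fixed in cold methanol for 10 min, and stained with 1 µg/mL Hoechst 33258 for 5 min in the dark. Nuclei were examined by fluorescence microscopy with a 40x objective.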

[3] = Cytotoxicity against human FOCUS cells assessed as growth inhibition after 72 hrs by sulforhodamine B assay; assay type: functional, cell-based; how it was run: as §1
[4] = Cytotoxicity against human HCT116 cells assessed as growth inhibition after 72 hrs by sulforhodamine B assay; assay type: functional, cell-based, HCT-116; how it was run: as §1
[5] = Cytotoxicity against human Mahlavu cells assessed as growth inhibition after 72 hrs by sulforhodamine B assay; assay type: functional, cell-based; how it was run: as §1
Huh-7 [6] = test: Induction of apoptosis in human HuH7 cells assessed as nuclear condensation at 10 uM after 48 hrs by Hoechst 33258 staining-based immunofluorescence microscopy; assay type: functional, cell-based; how it was run: as §2
[7] = Cytotoxicity against human Hep3B cells assessed as growth inhibition after 72 hrs by sulforhodamine B assay; assay type: functional, cell-based, Hep 3B2; how it was run: as §1
HepG2 = test: Cytotoxicity against human HepG2 cells assessed as growth inhibition after 72 hrs by sulforhodamine B assay; assay type: functional, cell-based; how it was run: as §1
Huh-7 [8] = test: Cytotoxicity against human HuH7 cells assessed as cell impedance at IC25 to IC100 measured every 30 mins for 72 hrs by RT-CES assay; assay type: functional, cell-based; conditions: TDE = time-dependent effect
How it was run: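 Huh7 cells were seeded at 1000–5000 cells/well on electrode plates. […] Impedance was read as cell index every 10 min for the first 24 h, then every 30 min, over 72 h. Data were normalized to DMSO; inhibition (%) = [1 − (CI treated/CI DMSO)] × 100. Each experiment was run at least three times.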

[9] = Cytotoxicity against human HuH7 cells assessed as growth inhibition after 72 hrs by sulforhodamine B assay; assay type: functional, cell-based, Huh-7; how it was run: as §1
Huh-7 [10] = test: Induction of cell cycle arrest in human HuH7 cells assessed as accumulation at subG1 phase at 10 uM after 24 to 48 hrs by propidium iodide staining based FACS analysis; assay type: functional
How it was run: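 Huh7 cells were seeded at 300,000 per 100-mm dish. After 24 h they were treated with 10 µM compound or DMSO for 24 h and 48 h. Cells were trypsinized, fixed in ice-cold 70% ethanol and stored at −20 °C. They were then stained with propidium iodide and cell-cycle distribution, including SubG1, was read by flow cytometry.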

[11] = Homo sapiens, SNU-475, 72 h, read-out: IC50
[12] = Homo sapiens, MCF7, 72 h, read-out: IC50
[13] = Homo sapiens, FOCUS, 72 h, read-out: IC50
[14] = Homo sapiens, HCT-116, 72 h, read-out: IC50
[15] = Homo sapiens, Mahlavu, 72 h, read-out: IC50
[16] = Homo sapiens, Hep3B, 72 h, read-out: IC50
[17] = Homo sapiens, HepG2, 72 h, read-out: IC50
[18] = Homo sapiens, Huh-7, 72 h, read-out: IC50

Compound | IC50 [1, 11] [µM] | IC50 (MCF7; [12]) [µM] | Activity (Huh-7 [2]) | IC50 [3, 13] [µM] | IC50 [4, 14] [µM] | IC50 [5, 15] [µM] | Activity (Huh-7 [6]) | IC50 [7, 16] [µM] | IC50 (HepG2; [17]) [µM] | Activity (Huh-7 [8]) | IC50 [9, 18] [µM] | Activity (Huh-7 [10]) | IC50 ([3]; focus) | IC50 (HepG2; hepg2) | IC50 ([5]; mahlavu) | IC50 ([1]; snu-475) | IC50 (MCF7; mcf7) | IC50 ([4]; hct-116) | IC50 ([7]; hep 3b2) | IC50 ([9]; huh-7)
CC(c1ccc(-c2ccccc2)c(F)c1)c1nnc2n1N=C(c1ccc(Br)cc1)CS2 (stereo not drawn) | 7 | 7.4 | inactive | 8.5 | 7.1 | 6.2 | inactive | 1.5 | 3.7 | tde | 5 |  |  |  |  |  |  |  |  | 
CC(c1ccc(-c2ccccc2)c(F)c1)c1nnc2n1N=C(c1ccc(Cl)cc1Cl)CS2 (stereo not drawn) | 4.7 | 7.6 | Active | 5.4 | 6.9 | 6.6 | Active | 4.2 | 8.6 | tde | 3.7 |  |  |  |  |  |  |  |  | 
CC(C)Cc1ccc(C(C)c2nnc3n2N=C(c2ccc(Br)cc2)CS3)cc1 (stereo not drawn) | 10.1 | 9.4 | Active | 5.9 | 7.1 | 8.9 | Active | 8.3 | 6.4 | tde | 4.9 | Active |  |  |  |  |  |  |  | 
CC(c1ccc(-c2ccccc2)c(F)c1)c1nnc2n1N=C(c1ccc([N+](=O)[O-])cc1)CS2 (stereo not drawn) | 7.1 | 7.8 | inactive | 3.5 | 7.1 | 9.4 | inactive | 2.9 | 4.3 | tde | 4.3 |  |  |  |  |  |  |  |  | 
CC(C)Cc1ccc(C(C)c2n[nH]c(=S)n2N)cc1 (stereo not drawn) | 11.7 | 16.1 |  |  | 27.4 | 16.2 |  | 13.1 |  |  | 23 |  | Not Active | Not Active |  |  |  |  |  | 
COc1ccc2cc(C(C)c3n[nH]c(=S)n3N)ccc2c1 (stereo not drawn) | 15.9 | 22.3 |  |  | 20.2 |  |  | 1.9 | 40 |  | 40.8 |  | Not Active |  | Not Active |  |  |  |  | 
CC(C)Cc1ccc(C(C)c2nnc3n2N=C(c2ccc(OC(F)(F)F)cc2)CS3)cc1 (stereo not drawn) | 6.8 | 1.1 | Active | 8.8 | 3 | 9.1 | Active | 6.4 | 9.7 | tde | 3.6 |  |  |  |  |  |  |  |  | 
COc1ccc(C2=Nn3c(nnc3C(C)c3ccc(-c4ccccc4)c(F)c3)SC2)cc1 (stereo not drawn) | 6.7 | 2.6 | Active | 4.4 | 4.4 | 5.8 | Active | 3.5 | 4.2 | tde | 4.3 | Active |  |  |  |  |  |  |  | 
CC[C@@]1(O)C(=O)OCc2c1cc1n(c2=O)Cc2cc3ccccc3nc2-1 [CAMPTOTHECIN] | < 1 | ≤ 0.1 |  | < 1 | ≤ 0.1 | < 1 |  | < 1 | < 1 |  | ≤ 0.1 |  |  |  |  |  |  |  |  | 
COc1ccc2cc([C@H](C)C(=O)O)ccc2c1 [NAPROXEN] |  |  |  |  |  |  |  |  |  |  |  |  | Not Active | Not Active | Not Active | Not Active | Not Active | Not Active | Not Active | Not Active
CC(c1ccc(-c2ccccc2)c(F)c1)c1nnc2n1N=C(c1ccc(Cl)cc1)CS2 (stereo not drawn) | 3.8 | 8.7 | Active | 5 | 7.8 | 6.1 | Active | 3.8 | 6.7 | tde | 3.9 | Active |  |  |  |  |  |  |  | 
CC(c1ccc(-c2ccccc2)c(F)c1)c1nnc2n1N=C(c1ccc(F)cc1)CS2 (stereo not drawn) | 6.6 | 8.1 | Active | 3.5 | 10.5 | 7.4 | Active | 2.6 | 5.1 | tde | 4.9 |  |  |  |  |  |  |  |  | 
